# Reference: PMC5992016 (Movement disorders : official journal of the Movement …, 2018)
# Counter-ions that a name gives are not always drawn.
# Assays:
# [1] = tested on: AIMs (abnormal involuntary movements) in rodents; settings: cited from earlier work; for effect on AIMs in rodents: inhibitor of PDEs 5, 6 and 9
# [2] = tested on: L-Dopa-induced dyskinesias in MPTP-treated macaques; test: Acute co-administration with s.c. L-Dopa: LID scores; assay type: in vivo, Macaca fascicularis; settings: L-Dopa optimal dose s.c.; amantadine 5 or 10 mg/kg s.c.
# Outline: (§1)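 Used MPTP macaques (3 male, 2 female) on oral carbidopa/levodopa maintenance. Optimal s.c. L-Dopa methyl ester dose (MDS reduction 50–75%) was set per animal, with benserazide at one quarter. Amantadine or test compound (DMSO/cremophor) or vehicle was given s.c. just before. Blinded live and video scoring ran off-state, then from 30 min every 20 min. Part II: peak (50 min) and summed total. Part I: MDS AUC. Triplicate runs were averaged.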
# [3] = tested on: hand movement speed in MPTP-treated macaques; test: Acute co-administration with s.c. L-Dopa: Klüver board test; assay type: in vivo, Macaca fascicularis
# [4] = tested on: parkinsonian motor disability in MPTP-treated macaques; test: Acute co-administration with s.c. L-Dopa: motor disability scores; assay type: in vivo, Macaca fascicularis; settings: amantadine 5 and 10 mg/kg s.c.
# Outline: as §1
smiles,measurement,setting,value
CCCOc1ccccc1-c1nc2nn[nH]c2c(=O)[nH]1 [zaprinast],effect on AIMs in rodents,[1],improves AIMs
"NC12CC3CC(CC(C3)C1)C2 [amantadine, amantadine hydrochloride]",effect on LID compared with MR1916,[2],similar
same,movement speed (time) in KBT in the on state,"[3]; L-Dopa optimal dose s.c., amantadine 10 mg/kg s.c.",increased
same,movement speed (time) in KBT,"[3]; L-Dopa suboptimal dose s.c., highest dose (MR1916 0.05 mg/kg, amantadine 10 mg/kg s.c.)",increased
same,effect on MDS in the on state,[4]; L-Dopa optimal dose s.c.,significantly increased MDS
same,effect on MDS,[4]; L-Dopa suboptimal dose s.c.,reduced the beneficial effect of L-Dopa on MDS
FC(F)(F)Cn1cc(-c2ccncc2)c(-c2ccc(OCc3ccc4ccccc4n3)cc2)n1 [TP-10],antidyskinetic effects in rodents,[1]; preliminary tests,antidyskinetic effects
CCCOc1ccc(S(=O)(=O)N2CCN(CC)CC2)cc1-c1nc2c(CC)n(Cc3ccccn3)nc2c(=O)[nH]1 [UK343664],effect on AIMs in rodents,[1],improves AIMs
